These results are taken from ChEMBL document CHEMBL5154735, “Interaction of A3 adenosine receptor ligands with the human multidrug transporter ABCG2” (Eur J Med Chem, 2022).

pEC50, pIC50, pKi: −log10 of the molar value.

Data set [1] addresses T1, ABCG2 (Homo sapiens, UniProt Q9UNQ0).
T1 sequence (Q9UNQ0 whole entry): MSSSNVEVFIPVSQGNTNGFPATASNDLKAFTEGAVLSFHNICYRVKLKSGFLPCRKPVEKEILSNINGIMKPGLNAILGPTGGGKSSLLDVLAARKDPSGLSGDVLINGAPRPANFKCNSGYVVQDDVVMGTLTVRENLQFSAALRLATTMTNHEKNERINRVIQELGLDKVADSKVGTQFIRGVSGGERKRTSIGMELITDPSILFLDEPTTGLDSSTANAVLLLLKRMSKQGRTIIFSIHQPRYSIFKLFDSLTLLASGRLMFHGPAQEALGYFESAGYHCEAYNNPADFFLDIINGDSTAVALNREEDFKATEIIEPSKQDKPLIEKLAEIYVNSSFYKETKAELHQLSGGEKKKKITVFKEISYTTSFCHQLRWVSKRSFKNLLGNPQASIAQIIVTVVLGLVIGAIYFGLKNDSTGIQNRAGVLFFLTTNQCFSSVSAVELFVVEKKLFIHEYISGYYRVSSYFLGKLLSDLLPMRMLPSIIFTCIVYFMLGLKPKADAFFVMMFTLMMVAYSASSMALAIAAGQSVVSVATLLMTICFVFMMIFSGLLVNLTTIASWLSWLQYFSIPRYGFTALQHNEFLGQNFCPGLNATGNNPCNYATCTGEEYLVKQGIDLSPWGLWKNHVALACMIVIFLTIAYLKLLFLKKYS
Description: Inhibition of human ABCG2 in human R5 cells assessed as inhibition of mitoxantrone efflux at 10 uM measured by flow cytometric analysis relative to control. Conditions: probe mitoxantrone. In kind it is cell-based. In a few lines:
(§1)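 HEK293 cells transfected with full-length ABCG2 (R-5) or empty pcDNA vector, grown in MEM with 10% FBS and 2 mg/ml G418. Cells incubated in IMDM with 5% FBS, 5 μM mitoxantrone (final) ± compound, 37°C for 45 min. Washed in cold IMDM, resuspended in cold PBS with 1% BSA, read by flow cytometry.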
In general terms: A flow cytometer gives signals particle by particle.

In data set [2] the target is T1, ABCG2. Description: Activation of human ABCG2-mediated ATPase activity preincubated for 2 mins followed by ATP addition at 100 nM and measured after 20 mins by colorimetric assay relative to control. Conditions: read-out: Activity. The method in brief: (§2)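 Total membrane vesicles from High-Five insect cells expressing human ABCG2 (hypotonic lysis, differential centrifugation), 10 μg protein/tube, in MES-Tris pH 6.8 buffer with KCl, MgCl2, NaN3, EGTA, ouabain, DTT. Compound in DMSO added ± sodium orthovanadate (0.3 mM), DMSO control. Preincubated 2 min at 37°C, then 5 mM ATP, 20 min. SDS stop, Pi measured colorimetrically. Three independent experiments in duplicate, mean ± SE.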

Data set [3] has as its target T2, Broad substrate specificity ATP-binding cassette transporter ABCG2 (Homo sapiens, UniProt Q9UNQ0).
T2 sequence (Q9UNQ0 whole entry): T1 sequence (Q9UNQ0 whole entry)
Description: Activation of human ABCG2-mediated ATPase activity preincubated for 2 mins followed by ATP addition and measured after 20 mins by colorimetric assay. In a few lines: as §2

Another data set has as its target T3, Adenosine receptor A3 (Mus musculus, UniProt Q61618).
T3 sequence (Q61618 whole entry): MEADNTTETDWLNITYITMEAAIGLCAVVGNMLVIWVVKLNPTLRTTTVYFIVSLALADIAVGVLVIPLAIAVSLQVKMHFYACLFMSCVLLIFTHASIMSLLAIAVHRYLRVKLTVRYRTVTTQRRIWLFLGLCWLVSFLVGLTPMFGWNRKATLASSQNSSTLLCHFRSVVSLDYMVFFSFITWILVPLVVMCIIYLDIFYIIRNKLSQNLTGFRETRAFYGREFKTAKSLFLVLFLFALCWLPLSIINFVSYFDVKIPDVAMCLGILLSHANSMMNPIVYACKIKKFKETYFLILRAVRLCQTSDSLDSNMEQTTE
Description: Binding affinity towards mouse adenosine A3 receptor.

The target in data set [4] is T2, Broad substrate specificity ATP-binding cassette transporter ABCG2. Description: Inhibition of human ABCG2 in human R5 cells assessed as inhibition of mitoxantrone efflux measured by flow cytometric analysis. Format: cell-based. The method in brief:
as §1

For the compound `CCOC(=O)C12CC1[C@@H](n1ccc3c(NCCc4ccccc4)nc(C#Cc4ccccc4)nc31)[C@H](O)[C@@H]2O` (single isomer, unassigned), on ABCG2 [1], the inhibition at 10 µM is 92.6%. For the same compound, the activity at 20 min, 0.1 µM at ABCG2 [2] is 77.3%. In data set [3], this compound showed a pEC50 of 7.88. In addition, the pKi on Adenosine receptor A3 was less than 5.00. In data set [4], the pIC50 was 6.36.

In general, inhibition refers to the relative decrease from the control value, in per cent. The term pEC50 denotes −log10 of the EC50, conventionally taken in molar units. Read a low pEC50 as a large EC50. As a reminder, the pKi is −log10 of the Ki, conventionally taken in molar units. Lower therefore signals a high Ki. The term pIC50 denotes the IC50 on a negative log10 scale, so that one unit is a factor of ten.
